# Reference: PubChem BioAssay AID1656 (Sanford-Burnham Center for Chemical Genomics, 2009)
# Hit rate of the full screen: of about 240,000 compounds, about 950 (0.4%) were called active.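 Rule for the calls: active = lipid droplet intensity inhibited by at least 50%, with more than 500 cells counted; inconclusive = wells with under 300 cells, treated as cytotoxic; inactive = the rest.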 The entries come from a sample that favours actives as a whole.
# Test: inhibitors of hepatocyte lipid droplet formation, primary screen, imaging, high-throughput imaging, BODIPY stain (AID 1656);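 for cell count: cells counted across two imaged fields per well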
# Settings: AML12 mouse hepatocytes, oleate lipid droplets, at 6.5 µM; cell count: measured here: cell count, cytotoxicity flag; inhibition: stronger effect = higher value
# Procedure, shortened: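 Material: mouse AML12 hepatocyte cell line, fixed after treatment; Timing: compound with oleate, overnight; Technique: high-content imaging of BODIPY-stained droplets and DAPI nuclei; Probe or stimulus: oleate, 100 µM final; Dosing: compound at 6.5 µM only.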
Structure (SMILES),cell count [cells],inhibition
CCC(=O)N1CCN(c2ccccc2NC(=O)COc2cccc(C)c2C)CC1,823,-15% (inactive)
Cc1nc(SCC(=O)Nc2cc(C)on2)c2c3c(sc2n1)CCCC3,678,5.3% (inactive)
CC(=O)c1ccc(NC(=O)c2sc3nc4n(c(=O)c3c2C)CCCCC4)cc1,749,9.9% (inactive)
COC(=O)c1cc(NS(=O)(=O)c2ccc3c(c2)c(=O)n(C)c(=O)n3C)cc(C(=O)OC)c1,716,-11.5% (inactive)
COc1cccc(NC(=O)CN(C)C(=O)c2ccccc2CCc2ccccc2)c1,836,-9.7% (inactive)
Cc1ccc(/C=C2/SC(=S)N(CCC(=O)NCCCN3CCOCC3)C2=O)cc1,794,-18.3% (inactive)
CCCC(=O)Nc1nnc(-c2ccccc2)o1,702,4.2% (inactive)
CCCN(CCC)c1nc2c(C)cccn2c(=O)c1/C=C1/SC(=S)N(Cc2ccco2)C1=O,775,57.5% (active)
O=C(c1ccc(F)cc1)N1CCCC(C(=O)N2CCCCC2)C1 (stereo not drawn),708,-8.5% (inactive)
COC(=O)C1=CN(c2ccc(F)c(F)c2)C=C(C(=O)OC)C1c1ccc([N+](=O)[O-])cc1,825,-1.4% (inactive)
COc1ccc(CCNC(=O)CCc2cn(C)c3ccccc23)c(OC)c1,811,15.9% (inactive)
COc1ccc(CCNC(=O)c2ccccc2OCc2ccccc2)cc1,773,-18.7% (inactive)
Cc1c(C(=O)NCc2ccccc2)cnn1-c1ccccc1,684,56.3% (active)
CC(=O)N1c2ccc(S(=O)(=O)N3CCC(C(=O)N4CCN(c5ccccc5)CC4)CC3)cc2CC1C (stereo not drawn),669,-1.7% (inactive)
CNC[C@H](CC1CCCCC1)NC[C@H](NCCC1CCCC1)[C@H](C)O,688,1.2% (inactive)
COc1ccccc1CNC(=O)[C@@H]1CCCN1C(=O)[C@@H]1Cc2ccccc2CN1C(=O)OC(C)(C)C,737,-4.8% (inactive)
COc1cc2ccccc2cc1C(=O)Nc1ccc(N2CCOCC2)cc1,835,-4.2% (inactive)
O=C(CN1CCOCC1)Nc1ccccc1,743,1.4% (inactive)
Cc1cc(CN(C)C(=O)c2cc(COc3ccc(C)c(C)c3)on2)n[nH]1,697,-6.7% (inactive)
COc1ccccc1CNC(=O)C1CCN(S(=O)(=O)c2ccc3c(c2)CC(C)N3C(=O)C2CC2)CC1 (stereo not drawn),719,-4.5% (inactive)
COc1ccc(N(CC(=O)Nc2cc(OC)cc(OC)c2)S(=O)(=O)c2c(C)n[nH]c2C)cc1,704,-4% (inactive)
CCCN(CCC)c1ccc(C(O)c2nnc(-c3ccccc3)o2)cc1 (stereo not drawn),691,69.3% (active)
Cc1c(C(=O)N(Cc2ccccc2)Cc2cccnc2)cnn1-c1ccc(F)cc1,648,-6% (inactive)
O=C1/C(=C/c2ccc(F)cc2)SC(=S)N1CCCC(=O)N1CCCCC1CCO (stereo not drawn),789,-7.9% (inactive)
CN(CC1CCCN(CCc2cccc(C(F)(F)F)c2)C1)C(=O)c1ccc2nc[nH]c2c1 (stereo not drawn),744,-11.4% (inactive)
N#C/C(=C\c1ccccc1C(F)(F)F)C(=O)Nc1ccccc1F,614,1.8% (inactive)
COc1cccc(Cn2cc(/C=N/NC(=O)c3cc(O)cc(O)c3)c3ccccc32)c1,740,-2.5% (inactive)

Structure (SMILES),cell count [cells],inhibition
CC1CCN(c2nc3c(c(=O)[nH]c(=O)n3C)n2CCCc2ccccc2)CC1,572,-14.6% (inactive)
O=S(=O)(c1ccc(Br)cc1)c1nc(-c2ccccc2)oc1N1CCOCC1,610,-17.8% (inactive)
COc1ccc(/C=C(\NC(=O)c2ccc(OCC(C)C)cc2)C(=O)OCc2ccco2)cc1,607,74.3% (active)
CCOc1ccc(CCNC(=O)C2=C(C)C(=O)OC23CCC(C)CC3)cc1OCC (stereo not drawn),788,17.6% (inactive)
Cc1ccc(CNC(=O)CCS(=O)(=O)c2ccc3c(c2)CC(C)N3C(=O)C2CC2)o1 (stereo not drawn),715,-2.5% (inactive)
CCCCN1C(=O)/C(=C2/C=CC=CN2C)SC1=S,765,-17.5% (inactive)
CN1CCN(CCNC(=O)Nc2ccccc2[N+](=O)[O-])CC1,440,10.2% (inactive)
COc1ccc(C(=O)NC2CCCc3c2cnn3-c2cccc(C)c2C)c(OC)n1 (stereo not drawn),767,-1.4% (inactive)
CC(C)CCn1c(=O)c2c(nc3n2CCCN3Cc2ccccc2)n(C)c1=O,827,-12.4% (inactive)
CC(C)(COC(=O)Nc1ccccc1)COC(=O)Nc1ccccc1,842,2% (inactive)
CCC(C(=O)NC1CCCCC1)N(C(=O)c1snc(C(N)=O)c1N)c1ccc(OC)cc1OC (stereo not drawn),820,-0.1% (inactive)
CC(NC(=O)c1ccccc1C(=O)O)c1ccc(-n2ccnc2)cc1 (stereo not drawn),807,2.2% (inactive)
O=C(NCCCN1CCOCC1)c1cc(-c2ccccc2F)no1,726,6.3% (inactive)
O=C(c1ccc(OC2CCN(C/C=C/c3ccc(F)cc3)CC2)cc1)N1CCCCC1,815,2% (inactive)
CCOc1ccc(CCNC(=O)Nc2ccccc2)cc1OCC,809,118% (active)
COc1ccc(/C=C2\SC(=S)N(CCCC(=O)NC3CCCC3)C2=O)cc1OC,711,-15.3% (inactive)
CN(C)c1ccc(/C=N/Nc2cc(N3CCOCC3)nc(N3CCOCC3)n2)cc1,716,-2.2% (inactive)
COc1cccc(N(CC(=O)NC2CCCCCC2)S(=O)(=O)c2ccccc2)c1,750,2.3% (inactive)
CC(C)c1ccc(NC2CCCN(C(=O)c3ccncc3)C2)cc1 (stereo not drawn),631,-2.4% (inactive)
COc1ccc(OC)c(-c2csc(-c3cccs3)n2)c1,816,69.1% (active)
COc1ccc(-c2csc(-c3cccs3)n2)cc1OC,713,8.5% (inactive)
COc1cccc(CNC(=O)Cn2c(=O)oc3cc(S(=O)(=O)N4CCCCC4)ccc32)c1,692,25.1% (inactive)
Cc1ccc(C)c(S(=O)(=O)N2CCCOC2CNC(=O)C(=O)NC2CCCCC2)c1 (stereo not drawn),690,-1.2% (inactive)
O=C1CCC(C(=O)N2CCN(c3ccccc3Cl)CC2)CN1CC1CCCCC1 (stereo not drawn),746,0% (inactive)
CCc1ccc(C(CNc2nc(C(F)(F)F)nc3ccccc23)N(C)C)cc1 (stereo not drawn),654,-18.7% (inactive)
CC1CCCN(CCCNC(=O)CN2C(=O)COc3ccc(S(=O)(=O)N4CCOCC4)cc32)C1 (stereo not drawn),780,-12.4% (inactive)
CCOc1ccc(CCNC(=O)C(CC)n2nc(C)n3c(cc4sccc43)c2=O)cc1OCC (stereo not drawn),786,85.5% (active)

Structure (SMILES),cell count [cells],inhibition
Cc1ccc(-c2csc(NC(=O)Cc3cccs3)n2)cc1C,732,12.4% (inactive)
COc1ccc(CCNC(=O)CCCCCNC(=O)N2CCn3c2nc2ccccc23)cc1OC,692,0.7% (inactive)
CCC1=C(C(=O)OC)C(c2cc(OC)ccc2OC)C(C#N)=C(N)O1 (stereo not drawn),697,-12.3% (inactive)
Cc1ccc2sc(N(CCN(C)C)C(=O)/C=C/c3cccs3)nc2c1C,660,4.4% (inactive)
O=C1Nc2ccc(Br)cc2/C1=N/N=C/C1=C(N2CCOCC2)C(=C\c2ccccc2)/CC1,750,55.6% (active)
Cn1nccc1C(=O)NC1CCCc2c1cnn2-c1ccccc1F (stereo not drawn),545,-55.5% (inactive)
CC1CCN(CCCn2c(SCC(=O)NC3CCCC3)nc3ccccc3c2=O)CC1,704,-17.3% (inactive)
CCC(C)[C@H](NC(=O)N1CCn2c1nc1ccccc12)C(=O)NCc1ccc(OC)cc1 (stereo partly drawn),712,28% (inactive)
C/C(=N\NC(=O)COc1ccc(C)cc1[N+](=O)[O-])c1ccc2c(c1)OCCO2,706,-6.5% (inactive)
Cc1c2cnn(CC(=O)NCc3ccccn3)c(=O)c2c(C)n1Cc1ccc(Cl)cc1,683,-9.1% (inactive)
Cc1ccc2cc(C)c(N3CCN(c4ccc(F)cc4)CC3)nc2c1,820,15% (inactive)
CC(=O)Nc1cccc(Nc2nc(-c3cccs3)nc3ccccc23)c1,775,2.7% (inactive)
C(=N\N1CCN(c2ccccn2)CC1)/C1=C(N2CCOCC2)C(=C/c2ccccc2)/CC1,680,-4.6% (inactive)
Cc1cc(C(=O)NC2CCCc3c2cnn3-c2cccc(C)c2C)c(C)o1 (stereo not drawn),865,59.9% (active)
CCCc1cc(=O)oc2cc(OCC(=O)Nc3ccc(CN4CCOCC4)cc3)c(Cl)cc12,636,-0.7% (inactive)
COc1ccc(/C=N/N=C2/C(=O)Nc3ccccc32)cc1O,676,9.7% (inactive)
COc1ccc(-c2c(C#Cc3ccccc3)c3ccccc3n2C)cc1,742,-11.3% (inactive)
COc1ccc(C(CNC(=O)COc2ccccc2OC)N2CCCCC2)cc1 (stereo not drawn),697,-15% (inactive)
COCCc1nn2c(=O)cc(COC(=O)c3cc(OC)c(OC)c(OC)c3)nc2s1,701,7.1% (inactive)
COc1ccc(CCNC(=O)C(=O)NCC2OCCN2S(=O)(=O)c2cccs2)cc1OC (stereo not drawn),689,-12.1% (inactive)
CCC(CC)NC(=O)/C=C/c1cccc([N+](=O)[O-])c1,628,-7.2% (inactive)
CCN(C(=O)COc1ccc(C(=O)c2ccccc2)cc1)c1ccccc1,592,-18.3% (inactive)
Cc1cccc(NC(=O)c2ccc(S(=O)(=O)N(C)CC3CCCO3)cc2)c1C (stereo not drawn),678,-9.6% (inactive)
COc1cc(/C=N/NC(=O)c2cccnc2)ccc1OC(=O)c1cccc(Br)c1,669,-11.9% (inactive)
CCOC(=O)C1=C(CC)OC(N)=C(C#N)C1c1ccc(F)cc1F (stereo not drawn),769,70.2% (active)
